Assay results from ChEMBL document CHEMBL1137774, “Conjugation of 2-(1'-hexyloxyethyl)-2-devinylpyropheophorbide-a (HPPH) to carbohydrates changes its subcellular distribution and enhances photodynamic activity in vivo” (J Med Chem, 2009).

Experiments:
[1] = Partition coefficient, log P of the compound; assay type: physicochemical; conditions: octanol/water
Mus musculus = experiment: Skin toxicity in ABCG2-expressing mouse RIF cells xenografted in irradiation exposed C3H mouse assessed as foot response after 24 to 96 hrs; assay type: organism-based; conditions: in vivo
Colon 26 [2] = experiment: Photosensitizing activity in ABCG2-deficient mouse Colon 26 cells assessed as induction STAT3 covalent cross linking pretreated for 4 hrs followed by irradiation exposure to 665 nm light at 3 J/cm2 by Western blotting; assay type: functional, cell-based
Procedure, shortened: (§1)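 Cells incubated 4 h with PS at indicated concentrations in 10% FCS medium, exposed to 665 nm light at 3 J/cm², extracted immediately. STAT-3 cross-linked product detected by Western blot, relative level by densitometry.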

[3] = Photocytotoxicity against ABCG2-expressing mouse RIF cells xenografted in C3H mouse assessed as tumor control at 0.47 umol/kg, iv followed by exposure to irradiation at 48 J/cm2 relative to control; assay type: functional
Procedure, shortened: (§2)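 Mice bearing shoulder tumours (C3H/RIF, BALB/c/Colon26) injected intravenously at 0.47 μmol/kg. Tumours irradiated with 665 nm laser 24 h later at 135 J/cm², 75 mW/cm² or 48 J/cm², 7 mW/cm². Tumour volume by calipers, V=(L×W²)×0.5. Groups of 5–10 mice; curves compared by Cox–Mantel test.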

[4] = Drug uptake in ABCG2-expressing mouse RIF cells assessed as increase in mitochondrial localization at 3 uM for 24 hrs in presence of 10% FCS by fluorescence microscopy; assay type: ADME, cell-based; conditions: 2 µM, in the assay text read “2 uM” for “3 uM”
Procedure, shortened: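 RIF cells grown on poly-L-lysine-coated coverslips, co-incubated with PS and organelle trackers in 10% FCS medium for 3–4 h or 24 h, PBS-washed, imaged at 40× by inverted fluorescence microscopy. Trackers: MitoTracker Green 1 μM 1 h (mitochondria); LysoTracker Green 0.5 μM 0.5 h or 0.1 μm Fluospheres overnight (lysosomes); Bodipy C5 ceramide–albumin 5 μM (Golgi).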

[5] = Photocytotoxicity against ABCG2-expressing mouse RIF cells xenografted in C3H mouse assessed as tumor control at 0.47 umol/kg, iv followed by exposure to irradiation at 135 J/cm2 relative to control; assay type: functional; procedure, shortened: as §2
RIF = experiment: Photosensitizing activity in ABCG2-expressing mouse RIF cells assessed as induction STAT3 covalent cross linking pretreated for 4 hrs followed by irradiation exposure to 665 nm light at 3 J/cm2 by Western blotting; assay type: functional, cell-based; procedure, shortened: as §1
Colon 26 [6] = experiment: Photocytotoxicity against ABCG2-deficient mouse Colon 26 cells xenografted in BALB/c mouse assessed as tumor control at 0.47 umol/kg, iv followed by exposure to irradiation at 48 J/cm2 relative to control; assay type: functional; procedure, shortened: as §2

CCCCCCOC(C)c1c(C)c2cc3nc(c4c5[nH]c(cc6nc(cc1[nH]2)C(C)=C6CC)c(C)c5C(=O)C4)[C@@H](CCC(=O)O)[C@@H]3C (stereo partly drawn) [HPPH]
logP [1]: 6 | Activity (Mus musculus): Toxic | Activity (Colon 26 [2]): Dose-dependent effect | Activity [3]: 40% | Drug uptake [4]: Active | Activity [5]: 50% | Activity (RIF): Dose-dependent effect | Activity (Colon 26 [6]): 30%
